Bioassay records from PubChem.
In the library only some 3.6% were active in any assay of this set; here they are far more common.
Wnt act – activates Wnt/beta-catenin signaling in a reporter cell assay. hit rate 1.2% among 300,000. activator, plate reader. activation, % at 9.35 µM; in the data active = activation above about 30%, passing the limit was not always enough; inconclusive = no clear call, values can overlap the other calls;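 also: 0% = neutral control wells and 100% = positive control wells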
SR-BI HDL uptake – blocks mouse SR-BI lipid uptake from DiI-HDL | ldlA[mSR-BI] CHO cells, DiI-HDL uptake fluorescence, 3 h | inhibition, % at 12.5 µM | hit rate 0.96% among 320,000;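 active = mean replicate inhibition of at least 70% and a set share of replicates each scoring 70 or more; inconclusive = meets just one of the two criteria; inactive = fails both criteria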;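 also: 0% = median of neutral control wells and 100% = median of positive control wells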
Target sequence (Q61009 whole entry, looked up): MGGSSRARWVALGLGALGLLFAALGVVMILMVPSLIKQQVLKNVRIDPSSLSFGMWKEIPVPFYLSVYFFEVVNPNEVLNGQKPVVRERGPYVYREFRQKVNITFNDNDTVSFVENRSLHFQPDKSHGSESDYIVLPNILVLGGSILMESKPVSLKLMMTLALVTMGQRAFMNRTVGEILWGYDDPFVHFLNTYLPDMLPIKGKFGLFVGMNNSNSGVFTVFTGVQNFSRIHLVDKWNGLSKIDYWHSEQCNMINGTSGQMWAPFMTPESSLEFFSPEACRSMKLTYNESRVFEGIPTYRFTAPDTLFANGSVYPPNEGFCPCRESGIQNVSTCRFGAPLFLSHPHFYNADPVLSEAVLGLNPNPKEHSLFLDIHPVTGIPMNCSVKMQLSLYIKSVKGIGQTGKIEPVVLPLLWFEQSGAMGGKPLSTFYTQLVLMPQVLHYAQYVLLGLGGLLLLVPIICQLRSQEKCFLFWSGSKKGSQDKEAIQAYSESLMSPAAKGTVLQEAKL
HSF-1 act – increases HSF-1 driven luciferase reporter signal; NIH3T3-HGL HSF-1 luciferase reporter, MG132, 8 h; 100% = twice DMSO control signal; activation, % at 9 µM; hit rate 1.7% among 300,000;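 active = mean replicate activation of at least 50% with a set share of replicates each reaching 50%; inconclusive = only one of those two conditions met; inactive = mean below 50% and too few replicates reaching it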;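 also: 0% = median of the neutral control wells and 100% = twice that signal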
MITF act – MITF TRPM1 promoter activation in melanoma cells | SK-MEL-5 TRPM1-promoter luciferase, 24 h; % of positive control, neutral wells = 0 | hit rate 0.75% among 300,000 | activation, % at 12.5 µM;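 active = mean activation of at least 80% with every replicate also reaching 80%; inconclusive = mean reaches 80% but some replicate falls short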;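 also: 0% = neutral control wells and 100% = parthenolide positive control wells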
SR-BI DiI-HDL act – SR-BI HDL lipid transfer activation. CHO ldlA[mSR-BI] cells, DiI-HDL uptake fluorescence, 3 h; 100 = double the neutral-control signal. hit rate 0.096% among 320,000. AID 504775. activation, % at 12.5 µM;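 active = mean replicate activation of at least 60% and every replicate at or above 60%; inconclusive = mean or all-replicate condition met, but not both; inactive = mean below 60% and not all replicates reaching 60%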;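 also: 0% = median plate neutral-control signal and 100% = twice that signal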
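Test system: SR-BI-overexpressing, LDLR-lacking CHO cells; Also added: labelled HDL, 10 µg/mL; Measured by: bottom-read cell fluorescence after medium removal, ex 550/em 595 nm; Timing: 3 h uptake period with compound, 37 °C; Buffer or medium: F12, 0.5% BSA, 25 mM HEPES; Doses: single compound concentration, delivered by pin transfer.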
An asterisk follows results filed as active; ? = inconclusive; · = no result given.

SMILES | Wnt act | SR-BI HDL uptake | HSF-1 act | MITF act | SR-BI DiI-HDL act
COc1cccc2cc(-c3ccccc3)c(=O)oc12 | 35* | 19 | 62* | 62 | -16
Cc1cc(C(=O)CCl)c(C)n1CCc1ccc(F)cc1 | -1 | 40 | 31 | -86 | -40
Cn1cccc1C(=O)OCc1ccc(C(C)(C)C)cc1 | 27 | · | 28 | · | ·
O=C(CSc1ncnc2c1nnn2Cc1ccccc1)NC1CCCCC1 | -1 | 12 | 80* | -12 | -12
CCCCC(=O)Nc1ccc(NC(=O)c2ccc([N+](=O)[O-])cc2)cc1OC | -1 | 30 | -7 | -2 | -30
COC(=O)C1=C(C)N(CC(C)C)C(=S)NC1c1ccc(Cl)cc1 (configuration not stated) | 10 | · | · | · | ·
O=[N+]([O-])c1ccc(CN2[C@H](COCc3ccccc3)C=CS2(=O)=O)cc1 | -2 | · | · | · | ·
CCCC(C)Sc1nc2c([nH]1)c(=S)n(C)c(=O)n2C (configuration not stated) | -3 | 24 | · | -15 | -24
COc1cccc(CNC(=O)CCC2CCCN(C(=O)c3ccoc3)C2)c1 (configuration not stated) | 1 | -19 | 16 | -8 | 19
CC(C)CNC(=O)C1(C)CCCCCN1Cc1ccccc1-c1ccccc1 (configuration not stated) | -3 | · | · | · | ·
O=C(CC[C@H]1O[C@@H](n2cnc3c(NC(=O)c4ccccc4)ncnc32)[C@H](O)[C@@H]1O)NCC1CCN(Cc2ccccc2)CC1 | -1 | · | · | · | ·
CCC1CSC(Nc2ccc(C(=O)/C=C/c3ccc(Oc4ccccc4)cc3)cc2)=N1 (configuration not stated) | · | -13 | 14 | -3 | 13
CC(=O)c1ccc(N2CCN(C(=O)c3n[nH]c4ccccc34)CC2)cc1 | 0 | 13 | 56* | -7 | -13
O=C(N/N=C/c1cccc(F)c1)c1csc2c1CCCC2 | · | 21 | 39 | 142* | -21
Cc1ccc(S(=O)(=O)NC2c3cccc4cccc(c34)C2Sc2nncn2C)cc1 (configuration not stated) | -4 | -15 | 67* | -3 | 15
COc1ccc(CNC(=O)CN2CCC(NC(=O)c3cccc(OC)c3)CC2)cc1 | 3 | 3 | · | -1 | -3
COc1ccc(C(=O)NC(=S)N(C)Cc2ccccc2)cc1Br | -2 | 7 | 54* | -9 | -7
CC(=O)N1CCN(C2=Nc3cccc4cccc2c34)CC1 | 11 | -9 | -4 | 20 | 9
COC(=O)C1=C(C)NC(=S)NC1c1ccc(Br)cc1 (configuration not stated) | -2 | · | · | · | ·
C[C@H]1CN([C@@H](C)CO)C(=O)CCCn2cc(nn2)CO[C@@H]1CN(C)C(=O)c1ccccc1 | -3 | · | · | · | ·
Brc1ccc(OCCCOc2cccc3cccnc23)cc1 | 4 | -4 | 56* | · | 4
CCCCC(=O)N(C)c1c(C)nc2ccc(C(=O)Nc3cccc(NS(C)(=O)=O)c3)cn12 | -1 | · | · | · | ·
Cc1ccc(Cn2ccc(NC(=O)c3nn(C)cc3[N+](=O)[O-])n2)cc1 | -3 | -21 | 76* | -19 | 21
NC(=S)NN=C1c2cc(Cl)ccc2-c2c1cc(Cl)cc2[N+](=O)[O-] | · | 105* | · | 4 | -105
O=C(NC(=S)Nc1ccccc1Br)c1ccc2c(c1)OCO2 | 2 | 4 | 28 | 110* | -4
SMILES | Wnt act | SR-BI HDL uptake | HSF-1 act | MITF act | SR-BI DiI-HDL act
COc1ccc2oc(C)c(C(=O)c3ccccc3)c2c1 | 7 | · | -10 | · | ·
c1cncc(CN=C2Nc3ccccc3CS2)c1 | 0 | -16 | 15 | -12 | 16
CCc1nc2ccc(C(=O)NCc3ccc4c(c3)OCO4)cn2c1N(C)Cc1cccs1 | -4 | · | · | · | ·
Cn1nc(C(F)(F)F)c2cc(C(=O)Nc3ccc(Cl)cc3)sc21 | -5 | 83* | -3 | 8 | -83
CC(C)NC(=O)N(C)C[C@H]1Oc2ccc(NC(=O)Nc3ccccc3)cc2C(=O)N([C@H](C)CO)C[C@@H]1C | 36* | -22 | · | -2 | 22
Cc1cc(C(=O)CN2C(=O)NC3(CCCCC3)C2=O)c(C)n1Cc1ccco1 | 73* | -16 | 89* | ? | 16
CC(C)CC(NC(=O)OCc1ccccc1)C(=O)NCC(=O)NCC(=O)OCc1ccccc1 (configuration not stated) | -2 | · | · | · | ·
NS(=O)(=O)c1ccc(N/N=C/c2cn(-c3ccccc3)nc2-c2cccs2)cc1 | 10 | 12 | 0 | 60 | -12
COc1ccc(O)c(CN2CCCC(N3CCc4ccccc4C3)C2)c1 (configuration not stated) | -1 | · | 16 | -5 | ·
COc1ccc2nc(SC)c(C#N)cc2c1 | 1 | -12 | 143* | 15 | 12
O=C(COc1ncnc2cc(Cl)ccc12)c1ccc2c(c1)OCCO2 | 55* | -6 | 18 | 80 | 6
Brc1ccc(-c2noc(CCc3ccccc3)n2)o1 | 14 | -16 | ? | 38 | 16
Cn1c(=O)c2c(ncn2CC(=O)OCC(=O)c2ccc(Br)cc2)n(C)c1=O | -2 | · | · | · | ·
Cc1[nH]n(-c2ccccc2)c(=O)c1C=NCCc1ccccc1 | -1 | -8 | 90* | 21 | 8
CCOC(=O)c1c(-c2ccccc2)cn2c(C)cc(C)nc12 | 23 | 4 | 59* | 67 | -4
COc1ccc(C2CC(=O)N(C)c3ccccc3S2)cc1OC (configuration not stated) | 54* | 15 | 27 | 35 | -15
CCCn1c(NCc2cccc(OC)c2O)nc2ccccc21 | 9 | 16 | 62* | · | -16
Cc1[nH]nc(Nc2ccc(O)cc2)c1[N+](=O)[O-] | 9 | 4 | 0 | 23 | -4
CC1=CC(=O)C=CC1=Nc1ccc(N(C)C)cc1 | -1 | · | · | · | ·
O=C(O)c1cc([N+](=O)[O-])ccc1-c1ccc([N+](=O)[O-])cc1C(=O)O | -2 | · | · | · | ·
COc1cc(OC)c(NC2c3ccccc3C(=O)N2c2cc(C)ccn2)cc1Cl (configuration not stated) | 39* | 17 | 32 | · | -17
Nc1ccc(C(=O)Nc2ccc(OC(F)(F)C(F)F)c(NC(=O)c3ccc(N)cc3)c2)cc1 | 2 | 77* | -4 | 4 | -77
COc1ccc(Oc2c(OC)cc(NCc3ccc(CN)cc3)c3ncccc23)cc1 | -8 | · | · | · | ·
COc1ccc(C2CC(=O)N(CC(=O)NCC3CCCO3)c3ccccc3S2)cc1OC (configuration not stated) | -8 | -7 | -2 | 1 | 7
N#Cc1ccc(-c2csc(NC3=NCCCCC3)n2)cc1 | ? | 75* | 27 | 9 | -75
Cn1ccc(NC(=O)c2ccc(Cl)cc2Cl)n1 | 35* | 4 | · | ? | -4
COc1cccc(N=Nc2ccc3ccccc3c2O)c1 | 4 | 72* | -70 | · | -72
Cc1ccc(SCC(=O)Nc2cccc(C(=O)NC(C)(C)C)c2)cc1 | · | -2 | 15 | -2 | 2
CC(/C=N/NC(=O)c1cc(-c2ccc(C)o2)[nH]n1)=C\c1ccccc1 | · | 5 | 15 | 3 | -5
Cc1ccc(O)c(NC(=O)CSc2n[nH]c(C)c2[N+](=O)[O-])c1 | -7 | 35 | 73* | -15 | -35
